Common to all, as to type: functional
The subject of one assay is Cirsium arvense. The assay is described as follows: Phytotoxicity against Cirsium arvense at 1 mg/ml by leaf disk puncture assay. In short, it runs like this:
(§1)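 Leaf disks wounded centrally with a needle, kept on moistened filter paper in closed boxes. Compound dissolved in MeOH, diluted with distilled water to 1 mg/mL final (2% v/v MeOH; MeOH-only control); 10 μL drop applied at the wound. Incubated 48 h under cycles of 8 h dark at 20 °C and 16 h light at 24 °C; necrotic area then measured.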

The test system of another assay is Sonchus arvensis. Kind of assay: Phytotoxicity against Sonchus arvensis at 1 mg/ml by leaf disk puncture assay. A digest of the protocol: as §1
In another assay the test system is Colpoda steinii. Kind of assay: Phytotoxicity against Colpoda stenii at 0.05 mg/ml after 3 hrs. Particulars: Colpoda steini, in the assay text read “Zootoxicity” for “Phytotoxicity”. A digest of the protocol:
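Dried Colpoda steinii culture (~5000 cells per mL) revived in Lozina-Lozinskogo medium, 24 h at 25 °C. Compound in 4% EtOH mixed 1:1 v/v with the suspension, 0.05 mg/mL final; 4% EtOH control. Immobile cells (%) counted over 3–180 min. Full immobilisation within 3 min scored as strong toxicity; loss of motility at ≥180 min scored as medium.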

With `C[C@@H]1CC[C@@H](O)/C=C/C=C\C(=O)O1`, the Activity result with Cirsium arvense and with Sonchus arvensis was “Not toxic” in each case.
Take `C[C@@H]1C[C@H](O)/C=C/[C@@H](O)CCC(=O)O1`: the Activity entry in the assay on Cirsium arvense, with Colpoda steinii and with Sonchus arvensis was “Not toxic” throughout.
Regarding `CCC[C@H]1OC(=O)CC[C@@H](O)/C=C/[C@H](O)[C@@H]1O`, the Activity entry in the assay on Cirsium arvense and in the assay with Sonchus arvensis was “Not toxic” throughout.
With `C[C@@H]1C/C=C/[C@@H](O)CCCC(=O)O1`, the Activity entry in the assay on Cirsium arvense and in the assay with Sonchus arvensis was “Not toxic” in each case.
In the case of `C[C@@H]1OC(=O)CC[C@H](O)/C=C/[C@@H]2O[C@H]12`, the Activity entry in the assay with Cirsium arvense and with Sonchus arvensis was “Not toxic” throughout.
Consider `CCC[C@H]1OC(=O)CCC/C=C/C(=O)[C@@H]1O`, for which the Activity entry with Cirsium arvense was “Toxic”; in the assay with Colpoda steinii, “Not toxic”; with Sonchus arvensis, “Toxic”.

These data come from ChEMBL document CHEMBL1142410, “Stagonolides B-F, nonenolides produced by Stagonospora cirsii, a potential mycoherbicide of Cirsium arvense” (J Nat Prod, 2008).
